Experimental data from ChEMBL document CHEMBL4610103, “Oleanane Triterpenoids from the Leaves of Gymnema inodorum and Their Insulin Mimetic Activities” (J Nat Prod, 2020).
Calls of active or inactive are those of the source.

How the values were obtained:
Type in all cases: functional, cell-based
[1] = tested on: 3T3-L1; experiment: Induction of glucose uptake in mouse 3T3L1 cells assessed as increase in 2-NBDG uptake after 1 hr by fluorescence method
Procedure, shortened: (§1)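 Differentiated 3T3-L1 adipocytes switched to glucose-free medium containing 100 nM insulin, test compounds (20 μM single dose, or 5, 10 and 20 μM) and 50 μM 2-NBDG. Cells washed twice with PBS and lysed in 1% Triton X-100/0.1 M K3PO4 in PBS. Fluorescence read at ex 450/em 535 nm. Means ± SD of three independent experiments, each in triplicate. DMSO vehicle control; insulin positive control.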

[2] = tested on: 3T3-L1; experiment: Induction of glucose uptake in mouse 3T3L1 cells assessed as increase in 2-NBDG uptake at 20 uM after 1 hr by fluorescence method; procedure, shortened: as §1
[3] = tested on: 3T3-L1; experiment: Induction of glucose uptake in mouse 3T3L1 cells assessed as increase in 2-NBDG uptake at 20 uM after 1 hr by fluorescence microscopy
Procedure, shortened: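 Differentiated 3T3-L1 adipocytes treated with 20 μM compound in the presence of 2-NBDG. Green fluorescence inside cells was imaged by fluorescence microscopy to follow 2-NBDG transport. Signals expressed as means ± SD (n = 3). DMSO negative control; insulin positive control.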

Measured: Activity

CC1(C)C[C@H](OC(=O)c2ccccc2)[C@]2(CO)[C@@H](O)C[C@]3(C)C(=CC[C@@H]4[C@@]5(C)CC[C@H](O[C@@H]6O[C@H](C(=O)O)[C@@H](O)[C@H](O)[C@H]6O)[C@@](C)(CO)[C@@H]5CC[C@]43C)[C@@H]2C1
active: [1] Dose-dependent effect | [2] | [3]

CNc1ccccc1C(=O)O[C@H]1CC(C)(C)C[C@H]2C3=CC[C@@H]4[C@@]5(C)CC[C@H](O[C@@H]6O[C@H](C(=O)O)[C@@H](O)[C@H](O)[C@H]6O)[C@@](C)(CO)[C@@H]5CC[C@@]4(C)[C@]3(C)C[C@H](O)[C@@]12CO
active: [1] Dose-dependent effect | [2] | [3]

CC1(C)CC[C@]2(C)[C@@H](O)C[C@]3(C)C(=CC[C@@H]4[C@@]5(C)CC[C@H](O[C@@H]6O[C@H](C(=O)O)[C@@H](O)[C@H](O)[C@H]6O[C@@H]6O[C@H](CO)[C@@H](O)[C@H](O)[C@H]6O)C(C)(C)[C@@H]5CC[C@]43C)[C@@H]2C1
active: [1] Dose-dependent effect | [2] | [3]
